Experimental data: ChEMBL document CHEMBL2062469, “1-(2-Mercaptobenzenesulfonyl)-3-hydroxyguanidines--novel potent antiproliferatives, synthesis and in vitro biological activity” (2012)

Experiments:
Type in all cases: functional
NCI-H522 = test: Cytostatic activity against human NCI-H522 cells
In short: (§1)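 NCI-60 human tumor cell line screen run by the US National Cancer Institute under the NIH Developmental Therapeutics Program protocol. A single-dose prescreen at 10 µM came first. Selected compounds then went into the 5-dose assay. Cytostatic activity is reported as GI50 (µM).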

OVCAR-3 = test: Cytostatic activity against human OVCAR3 cells; in short: as §1
IGROV-1 = test: Cytostatic activity against human IGROV1 cells; in short: as §1
NCI-H460 = test: Cytostatic activity against human NCI-H460 cells; in short: as §1
Hs-578T = test: Cytostatic activity against human Hs 578T cells; in short: as §1
UACC-257 = test: Cytostatic activity against human UACC257 cells
In short: (§2)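 Human tumour cell lines from the NCI-60 panel, tested at the US National Cancer Institute under the NIH Developmental Therapeutics Program protocol. A single-dose prescreen at 10 µM came first. Selected compounds then went to a 5-dose assay, which gave GI50 and TGI values in µM.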

UO-31 = test: Cytostatic activity against human UO31 cells; in short: as §2
M14 = test: Cytostatic activity against human M14 cells; in short: as §1
SNB-75 = test: Cytostatic activity against human SNB75 cells; in short: as §2
HT-29 = test: Cytostatic activity against human HT-29 cells; in short: as §1
SF-268 = test: Cytostatic activity against human SF268 cells; in short: as §1
Malme-3M = test: Cytostatic activity against human MALME-3M cells; in short: as §1
UACC-62 = test: Cytostatic activity against human UACC62 cells; in short: as §2

N=C(NO)NS(=O)(=O)c1cc(-c2nc(-c3ccc(Cl)cc3)no2)c(Cl)cc1SCc1ccc2c(c1)OCO2
GI50 (NCI-H522): 1.02 µM | GI50 (OVCAR-3): 1.7 µM | GI50 (IGROV-1): 2.14 µM | GI50 (NCI-H460): 2.14 µM | GI50 (Hs-578T): 2.69 µM | GI50 (UACC-257): 1.91 µM | GI50 (UO-31): 1.91 µM | GI50 (M14): 1.86 µM | GI50 (SNB-75): 1.74 µM | GI50 (HT-29): 1.82 µM | GI50 (SF-268): 1.82 µM | GI50 (Malme-3M): 2.63 µM | GI50 (UACC-62): 1.7 µM

COc1cc(CSc2cc(Cl)c(-c3nnc(-c4ccccc4)s3)cc2S(=O)(=O)NC(=N)NO)cc(OC)c1OC
GI50 (NCI-H522): 2.04 µM | GI50 (OVCAR-3): 2.19 µM | GI50 (IGROV-1): 3.72 µM | GI50 (NCI-H460): 3.24 µM | GI50 (Hs-578T): 3.31 µM | GI50 (UACC-257): 6.03 µM | GI50 (UO-31): 3.98 µM | GI50 (M14): 4.07 µM | GI50 (SNB-75): 1.86 µM | GI50 (HT-29): 4.17 µM | GI50 (SF-268): 2.4 µM | GI50 (Malme-3M): 3.09 µM | GI50 (UACC-62): 3.24 µM

COc1cc(CSc2cc(Cl)c(-c3nnc(-c4ccc(Cl)cc4)s3)cc2S(=O)(=O)NC(=N)NO)cc(OC)c1OC
GI50 (NCI-H522): 8.91 µM | GI50 (OVCAR-3): 10.2 µM | GI50 (IGROV-1): 58.9 µM | GI50 (NCI-H460): 34.7 µM | GI50 (Hs-578T): 8.13 µM | GI50 (UACC-257): 26.3 µM | GI50 (UO-31): 44.7 µM | GI50 (M14): 40.7 µM | GI50 (SNB-75): 25.7 µM | GI50 (HT-29): 6.76 µM | GI50 (SF-268): 9.55 µM | GI50 (Malme-3M): 97.7 µM | GI50 (UACC-62): 16.2 µM

COc1cc(CSc2cc(Cl)c(-c3nc(-c4ccccc4)no3)cc2S(=O)(=O)NC(=N)NO)cc(OC)c1OC
GI50 (NCI-H522): 3.8 µM | GI50 (OVCAR-3): 4.79 µM | GI50 (IGROV-1): 5.62 µM | GI50 (NCI-H460): 4.37 µM | GI50 (Hs-578T): 7.41 µM | GI50 (UACC-257): 13.2 µM | GI50 (UO-31): 4.47 µM | GI50 (M14): 6.61 µM | GI50 (SNB-75): 3.98 µM | GI50 (HT-29): 7.24 µM | GI50 (SF-268): 6.92 µM | GI50 (Malme-3M): 13.5 µM | GI50 (UACC-62): 3.09 µM

COc1cc(CSc2cc(Cl)c(-c3nc(-c4ccc(Cl)cc4)no3)cc2S(=O)(=O)NC(=N)NO)cc(OC)c1OC
GI50 (NCI-H522): 2.14 µM | GI50 (OVCAR-3): 1.91 µM | GI50 (IGROV-1): 3.8 µM | GI50 (NCI-H460): 2.24 µM | GI50 (Hs-578T): 4.17 µM | GI50 (UACC-257): 9.33 µM | GI50 (UO-31): 3.16 µM | GI50 (M14): 2.19 µM | GI50 (SNB-75): 2.95 µM | GI50 (HT-29): 2.95 µM | GI50 (SF-268): 2.95 µM | GI50 (Malme-3M): 7.76 µM | GI50 (UACC-62): 1.95 µM
